Tests used:
[1] = Inhibition of human erythrocyte calpain using Suc-Leu-Tyr-AMC substrate after 30 mins by spectrofluorimetry
How it was run: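 Human erythrocyte calpain I, 34 nM stock added to start, with Suc-Leu-Tyr-AMC, NaCl and CaCl2 in 50 mM Tris–HCl pH 7.5, 1 mM DTT; DMSO ≤1% final. After 30 min at rt, AMC fluorescence read (ex 380/em 460 nm) against calpain-free blank. IC50 from percent inhibition across concentrations; means ± SD, three independent experiments.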

[2] = test system: Radical scavenging activity; experiment: Antioxidant activity assessed as DPPH free radical scavenging activity after 30 mins; format: functional
How it was run: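 Test samples in ethanol mixed with 100 µM ethanolic DPPH, incubated 37 °C for 30 min; absorbance read at 515 nm. Percent inhibition taken against ethanol-treated controls; IC50 is the concentration scavenging 50% of DPPH radicals. Means ± SD of three independent experiments.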

Liver = experiment: Antioxidant activity in rat liver homogenates assessed as inhibition of iron-ascorbic acid mix-induced lipid peroxidation after 30 mins by TBARS assay; format: functional, tissue-based; settings: 0.5 h
How it was run: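 Rat liver homogenate (11 mg protein/ml, Bradford vs BSA) incubated with 10 µM […], 0.4 mM ascorbic acid and graded compound concentrations in 50 mM Tris–HCl pH 7.5, 37 °C for 30 min. Stopped with TBA–TCA reagent containing HCl and BHT, heated 95 °C 30 min, centrifuged, supernatant A535 read. IC50 from three independent experiments, means ± SD.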

Structure (SMILES) | IC50 [1] [nM] | IC50 [2] [nM] | IC50 (Liver) [nM]
COc1cc2oc(C(=O)N[C@@H](Cc3ccccc3)C(=O)C(N)=O)c(C)c(=O)c2cc1OC | 90 |  | 
COc1cc2oc(C(=O)N[C@@H](Cc3ccccc3)C(=O)C(=O)NCc3ccccc3)c(C)c(=O)c2cc1OC | 190 |  | 
COc1ccc(CCNC(=O)C(=O)[C@H](Cc2ccccc2)NC(=O)c2oc3cc(OC)c(OC)cc3c(=O)c2C)cc1 | 270 |  | 
COc1ccc2c(=O)c(C)c(C(=O)N[C@@H](Cc3ccccc3)C(=O)C(N)=O)oc2c1 | 120 |  | 
COc1ccc2c(=O)c(C)c(C(=O)N[C@@H](Cc3ccccc3)C(=O)C(=O)NCc3ccccc3)oc2c1 | 430 |  | 
COc1ccc(CCNC(=O)C(=O)[C@H](Cc2ccccc2)NC(=O)c2oc3cc(OC)ccc3c(=O)c2C)cc1 | 230 |  | 
COc1cc2oc(C(=O)N[C@@H](Cc3ccccc3)C(=O)C(=O)NCc3ccccc3)c(C)c(=O)c2cc1O | 110 |  | 
COc1ccc(CCNC(=O)C(=O)[C@H](Cc2ccccc2)NC(=O)c2oc3cc(OC)c(O)cc3c(=O)c2C)cc1 | 100 |  | 
Cc1c(C(=O)N[C@@H](Cc2ccccc2)C(=O)C(=O)NCc2ccccc2)oc2cc(O)c(O)cc2c1=O | 280 | 26500 | 48700
COc1ccc(CCNC(=O)C(=O)[C@H](Cc2ccccc2)NC(=O)c2oc3cc(O)c(O)cc3c(=O)c2C)cc1 | 1290 | 41400 | 52500
Cc1c(C(=O)N[C@@H](Cc2ccccc2)C(=O)C(=O)NCc2ccccc2)oc2cc(O)ccc2c1=O | 130 |  | 
COc1ccc(CCNC(=O)C(=O)[C@H](Cc2ccccc2)NC(=O)c2oc3cc(O)ccc3c(=O)c2C)cc1 | 90 |  | 
Cc1c(C(=O)N[C@@H](Cc2ccccc2)C(=O)C(N)=O)oc2ccccc2c1=O | 70 | > 100000 | > 100000
O=C1O[C@H]([C@@H](O)CO)C(O)=C1O [ASCORBIC ACID] |  | 30800 | > 100000

Source: ChEMBL document CHEMBL1777677, “Synthesis of chromone carboxamide derivatives with antioxidative and calpain inhibitory properties” (Eur J Med Chem, 2011)
